# Measured values published in ChEMBL document CHEMBL4513216, “Probing the Open Global Health Chemical Diversity Library for Multistage-Active Starting Points for Next-Generation Antimalarials” (ACS Infect Dis, 2020).
# Test: Toxicity liver stage against HepG2, at 10uM
# Type: cell-based
# Parameters: test concentration 10 uM, cell line HepG2-A16-CD81EGFP
# Settings: human, HepG2-A16-CD81EGFP cells; read-out: INHIBITION
# How it was run: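 Uninfected HepG2-A16-CD81EGFP cells, 3 × 10^3 per well, 1536-well, plated on prespotted compound at 10 μM final, parasite-free screening media added to match infected plates; puromycin 10 μM positive, DMSO 0.5% negative; run in parallel with 48 h PbLuc assay at 37 °C, 5% CO2; viability by CellTiter-Glo luminescence, normalized to controls.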
row,Compound,cytotoxicity at 10 µM [%]
1,CN1Cc2[nH]nc(COCC3CC3)c2C1,18
2,Cc1nc(-c2cccs2)ccc1C(=O)N1CCN(CC(C)O)CC1 (stereo not drawn),-45.1
3,COc1cc(NC(=O)C2CC(=O)N(c3cccc(Br)c3)C2)ncn1 (stereo not drawn),33.4
4,Cc1ccc2cc(CNCCCN3CCOCC3)c(=O)[nH]c2c1C,-10.1
5,O=C(CN1CCCC1Cn1cccn1)NC1CCN(C2CC2)CC1 (stereo not drawn),5.77
6,c1cc(CN2CCCn3cnc(COCC4CC4)c3C2)co1,-74.2
7,NC(=O)Cn1c(SCc2noc(-c3ccsc3)n2)nnc1C1CC1,15.4
8,Cc1nccnc1-n1c(COCC(=O)O)nc2c(C)cccc21,-6.29
9,Cc1cc(C(=O)NCC(=O)N2CCOCC2)nn1C(C)(C)C,-3.44
10,COc1ccc(CN2CCc3ncnc(C4CC4)c3CC2)cc1,-148
11,OCCc1cc(C2CCCN2c2ncccn2)n[nH]1 (stereo not drawn),5.56
12,CC(C)c1nc(CC(=O)N(C)Cc2ccc3c(c2)OCO3)cs1,-13.5
13,CCOC(=O)c1cnn(C2CCN(C(=O)CCC(C)C)CC2)c1N,-0.12
14,Cc1cccc(CC2COCCN(Cc3nccn3C)C2)n1 (stereo not drawn),1.61
15,CN(C)C(=O)CN1CCCC(c2nccnc2-c2cccc(Cl)c2)C1 (stereo not drawn),4.21
16,c1cc(CNCC2Cn3nncc3CO2)co1 (stereo not drawn),7.8
17,c1cc(CN2CCOC3(CCCC3)C2)no1,-8.29
18,O=C(NCc1cccs1)c1nc2c(o1)CN(CC1CC1)C2,-2.83
19,CC(=O)OC1CN(c2nc3c(C)cccc3s2)C1,-5.14
20,CCn1nc(C)c(NC(=O)c2nnn(Cc3ccccc3)c2OC)c1C,13.9
21,CC(C)c1ccc(CNC(c2ccc(F)cn2)C(C)C)cc1 (stereo not drawn),-4.45
22,Cc1ccnc(C(NC(=O)c2sc(C)nc2C)C2CC2)n1 (stereo not drawn),-11
23,CSC(C)C(=O)NCCCc1cc(N)n(-c2ccccc2)n1 (stereo not drawn),3.25

row,Compound,cytotoxicity at 10 µM [%]
1,Cc1nnc(N2C[C@H](OCc3ccncc3)[C@H]3OCCC[C@H]32)s1,13.6
2,Cc1ccc(N2CC[C@H]3C[C@@H](C(=O)N4CCOCC4)O[C@H]3C2)nn1,4.94
3,CCc1noc(CN2CCN(C(=O)Cc3ccc(F)cc3)CC2)n1,10.4
4,O=C(Nc1cccc(CNCc2ccsc2)c1)C1CC1,-10.7
5,O=C(c1ccc(-c2nc[nH]n2)cc1)N1CC[C@H](CO)[C@@H](O)C1,0.466
6,Cc1cc(C[C@@H]2COC[C@H]2NCc2ccccc2C(F)(F)F)on1,-6.15
7,Cc1[nH]c(-c2ccccc2)nc1C(=O)N1CCC(O)(CO)CC1,1.1
8,CCC(C)(CC(=O)OC)NCc1nc(C)no1 (stereo not drawn),-5.69
9,CNc1cncc(C2CCCN2Cc2ccccc2OCC(=O)O)n1 (stereo not drawn),-0.105
10,CCCc1nc(C)c(C(=O)NC2CCN(C3CC3)C2)s1 (stereo not drawn),-7.82
11,CC(C)(C)SCC(=O)NCCc1csc(N2CCCC2)n1,8.74
12,CCN(CC)C(=O)c1cccc(Cn2nc(C)cc2C)c1,-5.93
13,O=C(c1cn(-c2ccccc2)nn1)N1CCCC(n2cccn2)C1 (stereo not drawn),-7.85
14,CC(=O)Nc1nc(C(=O)N2CCCC(n3nc(C)cc3C)C2)cs1 (stereo not drawn),0.74
15,Cc1csc(CN(CC2CCCO2)C(=O)c2ccc(C)nc2C)n1 (stereo not drawn),-1.19
16,Cc1cc(C)c(CNC(=O)N(C)Cc2cccc(F)c2)c(=O)[nH]1,-1.62
17,CNC(=O)C(C)(C)NC(=O)c1cc(OCC2CCC2)cc(C(=O)OC)c1,-8.97
18,CCCc1nc(C(C)(C)NC(=O)C2CC(=O)N(C3CC3)C2)no1 (stereo not drawn),-4.41
19,CN(CCCc1cc(-c2ccc(F)cc2)n[nH]1)C(=O)CCn1cncn1,-137
20,Cc1cccc(CN2C[C@@H](F)[C@@H](OCc3nc4ccccc4[nH]3)C2)n1,8.01
21,O=C(NC1CCN(CC2CC2)C1)c1ccc(N2CCC(O)CC2)cc1 (stereo not drawn),-11.8
22,CC(C)OCCC(=O)NS(=O)(=O)N1CCOc2ccccc21,-0.955
23,O=C1CCCN1c1cccc(CNCc2nc(C3CC3)no2)c1,-7.11

row,Compound,cytotoxicity at 10 µM [%]
1,CN(C)CCn1ccnc1C1CCN(C(=O)CCC(F)(F)F)CC1,-0.734
2,O=C(c1ccccn1)N1CCC2(CC1)COC(COCC1CCCC1)C2 (stereo not drawn),-1.18
3,CCc1c(C)nn(CCNC(=O)c2csc(C)n2)c1C,-2.78
4,O=C(CCC1CCN(C2CSCCSC2)CC1)NCC1CCCO1 (stereo not drawn),6.5
5,Cc1c(CN2CCCC(C(=O)CCc3ccccc3)C2)cc(C#N)n1C (stereo not drawn),-5.76
6,CCC(CC)C(=O)NCC1(NC(C)c2ccccc2)CCOCC1 (stereo not drawn),14.7
7,COc1cc(N2C[C@H]3CN(CC(=O)N(C)C)C(=O)[C@H]3C2)ncn1,96.6
8,CC(C)C(NC(=O)c1ccc(=O)[nH]c1)c1nnc2n1CCNCC2 (stereo not drawn),-1.86
9,CN1CCCC2(CCN(c3cccc(C#N)n3)C2)C1=O (stereo not drawn),3.61
10,Cn1c2c(c(=O)c3ccccc31)CCC(C)(C)O2,2.76
11,Cc1ccc(C)c(OCCC(=O)N2CCCN(CC(N)=O)CC2)c1,-8.54
12,CS(=O)(=O)NC[C@H]1OC[C@@H](NC2CCC(F)(F)CC2)[C@@H]1O,0.644
13,CCCc1cc(C(=O)N(Cc2cccnc2)Cc2cccnc2)[nH]n1,-5.79
14,Cc1ccc(CN2CCN(Cc3ccncc3)CC2=O)cc1,-5.64
15,Cc1nonc1C1CCCN1CCC(=O)N1CCc2ccccc2C1 (stereo not drawn),-11.2
16,O=C1CC(c2ccc(C(=O)O)cc2)c2ncn(-c3cccc(Cl)c3)c2N1 (stereo not drawn),-2.17
17,CN(C)c1cc(CNC(=O)c2ccc(Br)cc2F)ccn1,-26
18,Cc1ccc(Nc2ncnc3c2CCN(CC2CCOC2)CC3)cc1 (stereo not drawn),5.32
19,c1csc(CN(Cc2ccsc2)CC2CCCO2)n1 (stereo not drawn),-1.32
20,COCC(=O)N(Cc1ccc2[nH]ccc2c1)C1CC1,-2.46
21,Cc1cncc(C(=O)N2CCNCC2C(=O)NCc2ccncc2)c1 (stereo not drawn),-4
22,O=C(CCNC(=O)c1cnccn1)Nc1ncc[nH]1,-44.7
23,CNc1cncc(C2CCCN(S(C)(=O)=O)C2)n1 (stereo not drawn),3.19

row,Compound,cytotoxicity at 10 µM [%]
1,CCCc1nc(CN2CCc3c(ncn3C3CC3)C2)cs1,-0.0225
2,Cc1nc2c(C)cccc2cc1C(=O)N1CCC2(CCCNC2)C1 (stereo not drawn),-10.3
3,CN(CCCOc1ccccc1)S(=O)(=O)N1CCOCC1,4.38
4,NC(=O)NC(=O)CNC1(c2ccc(Cl)cc2)CCC1,9.23
5,CCCN(Cc1cnn(C)c1)S(=O)(=O)c1cc(C)cc(F)c1,16.2
6,Cc1cnc(N2C[C@@H]3[C@@H](C2)OCC(=O)N3C)nc1,-3.4
7,CCOc1ccc(CN[C@@H]2COC[C@H]2c2ccc(F)cc2)cc1,17.1
8,Cc1nc(C(=O)N(Cc2c(C)nn(C)c2C)C(C)C)cs1,3.57
9,CN1CCCC1c1cncc(C(=O)NCCN2CCCCC2)n1 (stereo not drawn),0.388
10,c1cnn(Cc2nnc3n2CCCN(c2nccs2)C3)c1,9.37
11,CC(C)CN(CC(O)c1ccccc1)C(=O)NC(C)C (stereo not drawn),-3.96
12,CCN(Cc1ccccc1O)CC1(C)Cc2c(N)nc(N)nc2O1 (stereo not drawn),2.15
13,COc1ncc(CN2CCCC2c2[nH]ncc2C(=O)N(C)C)cn1 (stereo not drawn),-0.116
14,CN(Cc1ccc(N(C)C)cc1)C(=O)c1cc2c([nH]c1=O)CCCC2=O,-3.34
15,O=C(c1ccc[nH]1)N1CCc2nnc(Cn3cccc3)n2CC1,3.46
16,Cc1nc(NCCc2noc(C3CCCO3)n2)c2sccc2n1 (stereo not drawn),53.6
17,Cc1cc2c(=O)n(CCSc3cnn[nH]3)cnc2s1,10.1
18,Cc1ccc(C)c(OC2CCN(C(=O)c3ccc(O)nc3)CC2)c1,3.23
19,COc1cccc(COCC(=O)N2CCCCCC2)c1,-3.48
20,CC(CNC(=O)c1cnc[nH]1)Oc1ccccc1Br (stereo not drawn),2.74
21,CC(=O)N1CCCC1c1cc(N2CCN(CC(C)(C)C)CC2)cc(C)n1 (stereo not drawn),-6.41
22,CN(Cc1cccc(C(N)=O)c1)Cc1nc2c(cnn2C)c(=O)[nH]1,-2.97
23,O=C(c1coc(-c2ccccc2)n1)N1CCCCC1,11.2

row,Compound,cytotoxicity at 10 µM [%]
1,CN(CCc1ccncc1)CCc1nccs1,1.8
2,CN1CCOC[C@H]1c1nc(-c2cccc(F)c2)c[nH]1,-3.68
3,CCn1cc(CN2CCCN(C(=O)c3sccc3OC)CC2)cn1,-5.68
4,O=S(=O)(c1cccnc1)N1C[C@@H]2COC[C@]2(CN2CCOCC2)C1,5.86
5,COC(=O)NCC(=O)NCC(C)(C)c1cccc(Br)c1,-3.01
6,CCC(C)NC(=O)CN1CCOCC1 (stereo not drawn),-5.74
7,CCCn1cc(CN2CCOCC2c2[nH]ncc2C)cn1 (stereo not drawn),0.325
8,COCCn1ccc(NCc2scnc2C)n1,-2.9
9,CC(C)Nc1cc(-c2c[nH]nc2C2CCN(C(=O)C3CC3)C2)ccn1 (stereo not drawn),85
10,CCn1cc2c(n1)CN(Cc1sccc1C)CC2COCC1CC1 (stereo not drawn),-57.3
11,CC(C)NC(=O)N1CCCC(Cn2cc(-c3ccc(F)cc3)nn2)C1 (stereo not drawn),12.5
12,COCC(=O)N1CCN(C)c2ncccc2C1,-3.1
13,CCc1nc(NCc2ccccn2)c2c(n1)c(C)nn2C,8.92
14,CCCc1nc(C)cc(N2CCC3(CCC(=O)N(CCOC)C3)CC2)n1,9.51
15,CCCc1ccc(OC23CCCN(CC2)C3)c(OC)c1 (stereo not drawn),-17.3
16,O=C1CC[C@@H](C(=O)N2CCC(Cn3cc(C4CCCCC4)nn3)CC2)N1,8.02
17,Cc1cc(C(=O)Nc2ccn(CCCN3CCCC3)n2)c(C)o1,-7.12
18,CN(Cc1nccn1C)C(=O)C1COCC(=O)N1Cc1ccccc1 (stereo not drawn),1.01
19,O=C(CN1CCCC1Cn1cncn1)NCCc1c(F)cccc1F (stereo not drawn),-6.24
20,O=S(=O)(c1ccc(F)cc1)N1CCN(CCCn2ccnc2)CC1,-5.63
21,Cn1cc(CCC(=O)NCc2ccccc2OC(C)(C)C)cn1,6.67
